In the library only some 2.9% were active in any assay of this set; here they are far more common.
INS-1E GSIS act – primary screen for activators of insulin secretion dependent on glucose, INS-1E cells, GLuc reporter luminescence. actives 0.61% (n = 370,000). AID 743287. activation, % at 16.6 µM. INS-1E GLuc reporter insulin secretion, 2-3 h;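 active = lowest replicate activation of at least 40%, so every replicate reaches that level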;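 also: 0% = median of neutral control wells and 100% = median of IBMX positive control wells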
dFosB activator – mouse delta FosB homodimer activation | P13346 | purified delta FosB, TAMRA-CDK5 oligo fluorescence polarization; percent of positive-control signal above neutral wells | activation, % at 25 µM | actives 0.99% (n = 340,000);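 active = mean activation above about 17%, with every replicate also reaching it, limit read from the data, passing the limit was not always enough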
Cneo AK release – causes C. neoformans cell lysis; adenylate kinase release luminescence, 4 h; normalised: neutral wells 0, clomiphene wells 100; lysis activity, % at 15 µM; actives 0.2% (n = 360,000); AID 651654;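 active = mean lysis activity across replicates of at least 80%, whatever share of replicates individually reach that level; inactive = mean lysis activity below 80%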
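Material: C. neoformans cells | Amount: Yeast cell density of 5 × 10^6 cells/mL | Medium: Fresh YPD growth medium | Dosing: Single dose | Times: Static 4 h at 37 °C with compound, 1 h detection | Detection: AK luminescence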
Env fusion inh – blocks HIV Env-driven cell-cell fusion; actives 1.1% (n = 360,000); AID 651610; inhibition, % at 12.3 µM; HeLa-JRFL Env/CEM21 cell fusion, luciferase;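 active = mean replicate inhibition score of at least 50 and every replicate individually at or above 50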;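 also: 0% = plate neutral controls and 100% = maraviroc near 300 nM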
CDK5 p35 inh – blocks human CDK5/p35 kinase activity; AID 488839; Q00535+Q15078; Recombinant CDK5/p35, ADP-Glo luminescence, 60 min; actives 0.01% (n = 330,000); inhibition, % at 10 µM;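 active = highest replicate inhibition of at least 50% and at least 75% of replicates reaching 50%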;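 also: plate controls were DMSO neutral control for no effect and GW8510 at 10 µM for full effect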
Target sequence (Q00535 whole entry, looked up): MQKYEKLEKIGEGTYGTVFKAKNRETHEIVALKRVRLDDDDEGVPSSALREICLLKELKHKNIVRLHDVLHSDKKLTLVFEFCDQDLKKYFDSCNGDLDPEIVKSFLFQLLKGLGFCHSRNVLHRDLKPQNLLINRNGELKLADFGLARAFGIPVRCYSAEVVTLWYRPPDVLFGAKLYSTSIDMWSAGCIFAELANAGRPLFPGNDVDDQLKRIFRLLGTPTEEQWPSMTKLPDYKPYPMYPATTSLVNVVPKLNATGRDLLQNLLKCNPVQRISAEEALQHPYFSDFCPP
Target sequence (Q15078 whole entry, looked up): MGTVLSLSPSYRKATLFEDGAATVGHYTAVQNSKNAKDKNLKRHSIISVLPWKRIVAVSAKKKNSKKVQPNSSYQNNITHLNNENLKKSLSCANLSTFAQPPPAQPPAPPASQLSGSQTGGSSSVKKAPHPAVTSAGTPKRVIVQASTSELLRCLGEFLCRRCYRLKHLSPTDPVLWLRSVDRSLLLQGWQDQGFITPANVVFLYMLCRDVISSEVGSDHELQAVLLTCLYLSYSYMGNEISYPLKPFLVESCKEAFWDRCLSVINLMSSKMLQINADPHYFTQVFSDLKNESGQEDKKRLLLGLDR
PAX8 reporter – lowers PAX8-driven luciferase in RMG-I cells; RMG-I TPO-luciferase reporter, SteadyGlo, 24 h; inhibition, % at 12.6 µM; actives 1.2% (n = 360,000);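 active = mean replicate inhibition at least 60% with every replicate also reaching 60%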;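 also: luciferase light reporting Pax8 driven TPO promoter activity; plate controls were median of neutral control wells for no effect and mitoxantrone controls for full effect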
* marks the source's active call; other numbers are inactive results; i = inactive; ? = inconclusive; · = no result shown; [ ] = remark or other dose.

SMILES	INS-1E GSIS act	dFosB activator	Cneo AK release	Env fusion inh	CDK5 p35 inh	PAX8 reporter
Cc1ccccc1NC(=O)Cn1nnc(C(=O)NCc2ccco2)c1N	5	0	·	-46	-1	28
C[C@@H]1CCCCO[C@@H](CN(C)C(=O)NC2CCCCC2)[C@H](C)CN([C@@H](C)CO)C(=O)c2cc(NC(=O)Nc3ccc(C(F)(F)F)cc3)ccc2O1	5	·	6	14[16.7 µM]	·	76*
C[C@@H]1CCCCO[C@@H](CN(C)Cc2ccc(Cl)c(Cl)c2)[C@H](C)CN([C@@H](C)CO)C(=O)c2cc(NC(=O)NC3CCCCC3)ccc2O1	-4	·	-1	22[16.7 µM]	·	68*
C[C@H]1CN([C@@H](C)CO)C(=O)c2cc(NC(=O)Nc3ccc4c(c3)OCO4)ccc2O[C@@H]1CN(C)S(=O)(=O)c1cn(C)cn1	14	·	2	-10[16.7 µM]	·	·
COc1ccc(Cn2cc3c(-c4ccc(F)cc4)nnc-3c3cc(OC)c(OC)cc32)cc1	·	34*	-2	24	0	92*
CC(C)NC(=O)N(C)C[C@@H]1Oc2c(NC(=O)C3CCCCC3)cccc2C(=O)N([C@@H](C)CO)C[C@@H]1C	7	·	84*	-17[16.7 µM]	·	6
C=CCN1C(=O)[C@]2(O[C@H](CCO)[C@@H]([Si](C)(C)c3ccc(OC)cc3)[C@@H]2C)c2cc(NC(=O)[C@H](C)O)ccc21	·	·	3	-21[16.7 µM]	·	-5
Cc1ccc(C(C)C)cc1NC(=O)Nc1ccc([N+](=O)[O-])cc1	-53	7	·	-8	-1	62*
Cc1onc(-c2ccccc2)c1C(=O)NNC(=S)NC(=O)c1ccc(Br)cc1	6	-1	0	·	2	23
Cc1noc(C)c1S(=O)(=O)Nc1ccc2c(c1)C(=O)N([C@@H](C)CO)C[C@@H](C)[C@H](CN(C)Cc1ccc(Cl)c(Cl)c1)OCCCC[C@@H](C)O2	-12	·	4	-2[16.7 µM]	·	69*
C[C@@H]1CCCCO[C@H](CN(C)Cc2ccc(Cl)c(Cl)c2)[C@@H](C)CN([C@H](C)CO)C(=O)c2cc(NC(=O)CCC(F)(F)F)ccc2O1	-17	·	0	8[16.7 µM]	·	4
c1ccc2c(c1)CCCC2C1=NCCN1 (stereo not given)	·	0	-1	11	1	11
C/C=C/c1ccc([C@@H]2[C@@H](CO)N(C(=O)c3cnccn3)C23CN(C(=O)C2CCC2)C3)cc1	8	·	·	·	·	-3
Cc1ccc(S(=O)(=O)Nc2cccc3c2O[C@@H](CN(C)C(=O)Nc2c(C)noc2C)[C@H](C)CN([C@H](C)CO)C3=O)cc1	-1	·	-2	-21[16.7 µM]	·	-15
N#CCCN(C(=O)CN1CCN(S(=O)(=O)c2ccc3c(c2)OCCO3)CC1)c1ccc(F)cc1	0	-6	0	2	-1	12
COc1ccc2nc3ccccc3nc2c1NC(=O)c1ccc(Cl)cc1Cl	87*	-6	1	3	0	-13
CCS(=O)(=O)N[C@H]1CC[C@@H](CC(=O)NCc2ccc(Cl)cc2)O[C@@H]1CO	·	·	1	70*[16.7 µM]	·	15
CC(=O)OC1[C@H](Oc2c(O)c(C)c3c4c2[C@@H](C)CC[C@@H]4[C@@H](C)C[C@@H]3C=C(C)C)OC[C@@H](O)[C@@H]1O (stereo not given in full)	·	-1	0	22	-1	5
Cc1nc(-c2cccc(NC(=O)c3ccco3)c2)cs1	-1	-23	0	-39	0	-38
CCC(=O)N(C)C[C@H]1Oc2cc(C#Cc3ccccn3)ccc2S(=O)(=O)N([C@@H](C)CO)C[C@@H]1C	7	·	-2	-23[16.7 µM]	·	·
COCCNC(=O)C[C@@H]1C[C@H]2c3cc(NC(=O)C4CCOCC4)ccc3O[C@H]2[C@H](CO)O1	1	·	109*	13[16.7 µM]	·	-12
C[C@@H]1CCCCO[C@H](CN(C)Cc2ccc(C(F)(F)F)cc2)[C@H](C)CN([C@@H](C)CO)C(=O)c2cc(NS(=O)(=O)c3ccc(Cl)cc3)ccc2O1	-28	·	-3	?	·	105*
C[C@@H]1CCCCO[C@H](CN(C)Cc2ccc(C(F)(F)F)cc2)[C@H](C)CN([C@@H](C)CO)C(=O)c2cc(NC(=O)Nc3ccccc3)ccc2O1	3	·	-1	40[16.7 µM]	·	75*
C[C@H](CO)N1C[C@H](C)[C@H](CN(C)S(C)(=O)=O)Oc2cc(-c3cccc(F)c3)ccc2S1(=O)=O	0	·	41	17[16.7 µM]	·	-12
Cc1ccc(S(=O)(=O)N(C)C[C@@H]2Oc3ncc(Br)cc3C(=O)N([C@@H](C)CO)C[C@H]2C)cc1	-1	·	91*	12[16.7 µM]	·	-18
SMILES	INS-1E GSIS act	dFosB activator	Cneo AK release	Env fusion inh	CDK5 p35 inh	PAX8 reporter
O=C(C[C@@H]1CC[C@H]2[C@@H](COC[C@H](O)CN2CCc2ccccc2)O1)NCc1ccc(F)cc1	-1	·	50	·	·	-19
C[C@@H]1CCCCO[C@@H](CN(C)Cc2ccc(Cl)c(Cl)c2)[C@@H](C)CN([C@@H](C)CO)C(=O)c2cc(NC(=O)Nc3ccc(C(F)(F)F)cc3)ccc2O1	8	·	-1	22[16.7 µM]	·	73*
CCN1C=CC(=C2C(=O)c3ccccc3C2=O)C=C1	·	-4	-6	73*	7	·
COc1ccc(NC(=O)Nc2ccc3c(c2)C(=O)N([C@H](C)CO)C[C@@H](C)[C@H](CN(C)C(=O)NC2CCCCC2)OCCCC[C@@H](C)O3)cc1	-12	·	-1	15[16.7 µM]	·	36
COc1ccc([Si](C)(C)[C@H]2[C@H](CCO)O[C@@]3(C(=O)N(Cc4ccc(N5CCOC5=O)cc4)c4ccccc43)[C@@H]2C)cc1	·	·	78	22[16.7 µM]	·	107*
CC(=O)N[C@@H]1CC[C@H](CCNC(=O)C2CCC2)O[C@@H]1CO	-3	·	1	-8[16.7 µM]	·	-16
N#Cc1nc(Nc2cc(F)cc(F)c2)c2ncn(CC(F)F)c2n1	-21	-12	1	-37	1	-104
CCCNC(=O)N[C@@H]1C=C[C@H](CC(=O)NC2CCCCC2)O[C@@H]1CO	8	·	-3	-8[16.7 µM]	·	7
CNC[C@@H]1Oc2ccc(NC(=O)NC(C)C)cc2CC(=O)N([C@@H](C)CO)C[C@@H]1C	19	·	1	·	·	92*
N#C[C@H]1[C@@H](c2ccccc2/C=C/c2ccccc2)[C@@H](CO)N1S(=O)(=O)c1cccc(F)c1	-1	·	·	58*[16.7 µM]	·	19
COc1cc(OC)c2c(-c3cccc(-c4ccc(OC)c(F)c4)c3)cc(=O)oc2c1	-20	2	0	-82	-1	89*
COc1ccccc1NC(=O)N1CCCCN2[C@H](CO)[C@H](c3ccc(-c4ccc(C)cc4)cc3)[C@H]2C1	-22	·	23	·	·	80*
CCC(=O)N[C@@H]1C=C[C@H](CC(=O)NCc2ccccc2F)O[C@@H]1CO	-2	·	-1	i	·	-6
C[C@@H]1CN([C@@H](C)CO)S(=O)(=O)c2ccc(C#CC3CC3)cc2O[C@H]1CN(C)C(=O)C1CCC1	1	·	0	20[16.7 µM]	·	·
CCCN1[C@@H]2Cn3c(ccc(C4=CCCCC4)c3=O)[C@H]1[C@@H](C(=O)NCC(F)(F)F)[C@@H]2CO	-9	·	-3	·	·	8
CCC(=O)N1[C@@H]2c3ccc(C4=CCCC4)c(=O)n3C[C@@H]2[C@@H](CO)[C@@H]1C(=O)Nc1ccccc1	7	·	57	·	·	-15
CCN(CC(=O)Nc1c(F)cccc1F)C(=O)c1cc(S(=O)(=O)N(C)C)ccc1N1CCCC1	-6	-12	0	-4	-1	90*
Cn1nnnc1Sc1ncnc2scc(-c3cccc4c3sc3ccccc34)c12	5	4	-1	?	-1	88*
CCCNC(=O)Nc1ccc2c(c1)OC[C@@H](C)N(C(C)=O)C[C@H](C)[C@@H](OC)CN(C)C2=O	-5	·	-6	0[16.7 µM]	·	9
CC(C)CC#Cc1ccc2c(c1)O[C@@H](CN(C)Cc1ccccc1)[C@@H](C)CN([C@@H](C)CO)S2(=O)=O	-1	·	·	37[16.7 µM]	·	·

Screens (PubChem BioAssay)
